Laboratory results published in ChEMBL document CHEMBL1154008, “Synthesis and in vitro activity of new tetrahydronaphtho[1,2-b]azepine derivatives against Trypanosoma cruzi and Leishmania chagasi parasites” (Bioorg Med Chem Lett, 2009).

What was measured:
[1] = Selectivity index, ratio of CC50 for african green monkey Vero cells to IC50 for Trypanosoma cruzi 320I04 intracellular amastigotes; format: functional
[2] = test system: Trypanosoma cruzi; assay: Antiparasitic activity against Trypanosoma cruzi 320I04 epimastigotes […] after 72 hrs; format: functional, organism-based
How it was run: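 Free parasite forms (T. cruzi 320I04 epimastigotes; L. chagasi MHOM/BR/74/PP75 promastigotes) exposed to compounds for 72 h at 27 °C. IC50/IC90 taken as the concentrations giving 50% or 90% growth inhibition. Values are representative of one experiment out of three.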

[3] = Cytotoxicity against human THP1 cells after 72 hrs by MTT assay; format: cell-based; details: THP-1 cells
How it was run: (§1)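 Vero or transformed THP-1 cells exposed to a 3-fold compound dilution series, in triplicate, for 72 h at 37 °C. Toxicity read by MTT reduction. CC50/CC90 taken as the concentrations killing 50% or 90% of cells. Values are representative of one experiment out of three.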

[4] = test system: Trypanosoma cruzi; assay: Antiparasitic activity against Trypanosoma cruzi 320I04 intracellular amastigotes infected in african green monkey Vero cells after 72 hrs; format: functional, organism-based; details: 320I04, Vero
[5] = Cytotoxicity against african green monkey Vero cells after 72 hrs by MTT assay; format: cell-based; details: chlorocebus sabaeus; how it was run: as §1
[6] = Selectivity index, ratio of CC50 for human THP1 cells to IC50 for Leishmania chagasi MHOM/BR/74/PP75 promastigotes; format: functional, THP-1
How it was run: (§2)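 SI calculated as Vero CC50 divided by T. cruzi IC50, or THP-1 CC50 divided by L. chagasi IC50. Both values come from 72 h exposures: parasites at 27 °C, mammalian cells at 37 °C with MTT read-out.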

[7] = test system: Leishmania chagasi; assay: Antiparasitic activity against Leishmania chagasi MHOM/BR/74/PP75 promastigotes infected in human THP1 cells after 72 hrs; details: MHOM/BR/74/PP75, THP-1, 72 h
[8] = Selectivity index, ratio of CC50 for african green monkey Vero cells to IC50 for Trypanosoma cruzi 320I04 epimastigotes; format: functional; how it was run: as §2

| SMILES | IC50 [2] | IC90 [2] | IC50 [4] | IC90 [4] | IC50 [7] | IC90 [7] | Ratio CC50/IC50 [1] | CC50 at 72 h [3] | CC90 at 72 h [3] | CC50 at 72 h [5] | CC90 at 72 h [5] | Ratio CC50/IC50 [6] | Ratio CC50/IC50 [8] |
| --- | --- | --- | --- | --- | --- | --- | --- | --- | --- | --- | --- | --- | --- |
| Fc1ccc([C@@H]2C[C@@H]3Cc4ccc5ccccc5c4N2O3)cc1 | 90.5 µM | > 300 µM | > 100 µM | > 100 µM | 70.4 µM | 113 µM | >3 | > 300 µM | > 300 µM | > 300 µM | > 300 µM | >4.3 | >3.3 |
| O=[N+]([O-])c1ccccc1[C@@H]1C[C@@H]2Cc3ccc4ccccc4c3N1O2 | 1.4 µM | 29.3 µM | > 100 µM | > 100 µM | 40.9 µM | 209 µM | <0.4 | > 300 µM | > 300 µM | 40.2 µM | > 300 µM | >7.3 | 28.7 |
| O[C@@H]1Cc2ccc3ccccc3c2N[C@H](c2ccccc2)C1 | 5.7 µM | 35.1 µM | 19.3 µM | > 30 µM | 46 µM | 67.1 µM | 5.6 | 102 µM | > 300 µM | 108 µM | > 268 µM | 2.2 | 18.9 |
| O[C@@H]1Cc2ccc3ccccc3c2N[C@H](c2ccccc2Cl)C1 | 0.5 µM | 11 µM | 10.6 µM | > 30 µM | 30.6 µM | 64.6 µM | 9.1 | 66.1 µM | > 300 µM | 96.5 µM | > 250 µM | 2.2 | 193 |
| Clc1ccc([C@@H]2C[C@@H]3Cc4ccc5ccccc5c4N2O3)c(Cl)c1 | 52.7 µM | > 250 µM | > 250 µM | > 250 µM | 22.1 µM | 45.8 µM | <0.2 | > 250 µM | > 250 µM | 55 µM | > 250 µM | >11.3 | 1 |
| Cc1cccc([C@@H]2C[C@H](O)Cc3ccc4ccccc4c3N2)c1 | 16.5 µM | 42.7 µM | 33.4 µM | > 30 µM | 41.4 µM | 134 µM | 2.6 | 89.9 µM | 116 µM | 87.4 µM | > 250 µM | 2.2 | 5.3 |
| Brc1ccc([C@@H]2C[C@@H]3Cc4ccc5ccccc5c4N2O3)cc1 | 11.4 µM | 176 µM | > 100 µM | > 100 µM | 73.4 µM | > 250 µM |  | > 250 µM | > 250 µM | > 250 µM | > 250 µM | >3.4 | 21.9 |
| c1ccc([C@@H]2C[C@@H]3Cc4ccc5ccccc5c4N2O3)cc1 | 11.5 µM | > 350 µM | > 100 µM | > 100 µM | 21.2 µM | 175 µM | <0.7 | > 350 µM | > 350 µM | 72.9 µM | > 350 µM | >16.5 | 6.3 |
| C[C@@H]1[C@H](O)[C@@H](C)/C=C/C=C/C=C/C=C/C=C/C=C/C=C/[C@H](O[C@@H]2O[C@H](C)[C@@H](O)[C@H](N)[C@@H]2O)C[C@@H]2O[C@](O)(C[C@@H](O)C[C@@H](O)[C@H](O)CC[C@@H](O)C[C@@H](O)CC(=O)O[C@H]1C)C[C@H](O)[C@H]2C(=O)O [AMPHOTERICIN B] |  |  |  |  | 0.01 µM | 0.03 µM |  | 0.17 µM | 0.18 µM |  |  | 17 |  |
| O[C@@H]1Cc2ccc3ccccc3c2N[C@H](c2ccc(F)cc2)C1 | 1.1 µM | 11.6 µM | 14.8 µM | > 30 µM | 21 µM | 120 µM | 6.8 | 81.9 µM | > 250 µM | 100 µM | > 250 µM | 3.9 | 91.4 |
| O[C@@H]1Cc2ccc3ccccc3c2N[C@H](c2ccc(Br)cc2)C1 | 10.2 µM | 15.9 µM | 9.9 µM | 29.7 µM | 18.5 µM | 37.1 µM | 6.7 | 79 µM | > 200 µM | 66.1 µM | > 200 µM | 4.3 | 6.5 |
| COc1cccc([C@@H]2C[C@H](O)Cc3ccc4ccccc4c3N2)c1 | 14 µM | 48.5 µM | 24.3 µM | > 30 µM | 17.9 µM | 58.7 µM | 4 | 195 µM | > 300 µM | 97.6 µM | > 200 µM | 10.9 | 7 |
| O[C@@H]1Cc2ccc3ccccc3c2N[C@H](c2cccc(Br)c2)C1 | 10.7 µM | 19.4 µM | > 100 µM | > 100 µM | 18.3 µM | 55.7 µM | 0.5 | 41.7 µM | > 250 µM | 49.5 µM | > 250 µM | 2.3 | 4.6 |
| Cc1cccc([C@@H]2C[C@@H]3Cc4ccc5ccccc5c4N2O3)c1 | 17 µM | 44.1 µM | > 100 µM | > 100 µM | 35.2 µM | 41.2 µM | >3 | > 300 µM | > 300 µM | > 300 µM | > 300 µM | >8.5 | >17.6 |

More lines, in order of falling IC50 [2], values ahead:

| IC50 [2] | IC90 [2] | IC50 [4] | IC90 [4] | IC50 [7] | IC90 [7] | SMILES | Ratio CC50/IC50 [1] | CC50 at 72 h [3] | CC90 at 72 h [3] | CC50 at 72 h [5] | CC90 at 72 h [5] | Ratio CC50/IC50 [6] | Ratio CC50/IC50 [8] |
| --- | --- | --- | --- | --- | --- | --- | --- | --- | --- | --- | --- | --- | --- |
| 100 µM | 293 µM | > 100 µM | > 100 µM | 184 µM | > 300 µM | Clc1ccccc1[C@@H]1C[C@@H]2Cc3ccc4ccccc4c3N1O2 | <0.4 | > 300 µM | > 300 µM | 37.2 µM | > 300 µM | >1.6 | 0.4 |
| 82.7 µM | > 300 µM | 89.6 µM | > 100 µM | 16.4 µM | 49.5 µM | COc1cccc([C@@H]2C[C@@H]3Cc4ccc5ccccc5c4N2O3)c1 | >3.3 | > 300 µM | > 300 µM | > 300 µM | > 300 µM | >18.3 | >3.6 |
| 38.8 µM | 105 µM | 16.2 µM | 83.4 µM | 35.4 µM | 43.1 µM | Clc1ccc([C@@H]2C[C@@H]3Cc4ccc5ccccc5c4N2O3)cc1 | >17.7 | > 300 µM | > 300 µM | 287 µM | > 300 µM | >8.5 | 7.4 |
| 12.6 µM | 80.1 µM | 13.1 µM | > 100 µM | 32.7 µM | > 300 µM | Clc1cccc([C@@H]2C[C@@H]3Cc4ccc5ccccc5c4N2O3)c1 | >22.9 | > 300 µM | > 300 µM | > 300 µM | > 300 µM | >9.2 | >23.8 |
| 4.8 µM | 17 µM |  | 11 µM |  |  | CC1CS(=O)(=O)CCN1/N=C/c1ccc([N+](=O)[O-])o1 (stereo unspecified) [NIFURTIMOX] |  |  |  | 114 µM | > 300 µM |  |  |
| 3.2 µM | 24.8 µM | > 100 µM | > 100 µM | 25.9 µM | 52.9 µM | O[C@@H]1Cc2ccc3ccccc3c2N[C@H](c2ccc(Cl)cc2)C1 | <1 | 36.2 µM | 122 µM | 95 µM | > 250 µM | 1.4 | 29.7 |
| 1.4 µM | 54.9 µM | 23.4 µM | > 30 µM | 6 µM | 67.3 µM | O[C@@H]1Cc2ccc3ccccc3c2N[C@H](c2cccc(Cl)c2)C1 | 1.3 | 43.2 µM | 177 µM | 30.7 µM | > 200 µM | 7.2 | 21.9 |
